Our source for the MIC values is ChEMBL document CHEMBL1148987, “Antimycobacterial coumarins from the sardinian giant fennel (Ferula communis)” (2004).

Type in all cases: functional
For one assay, the system named is Mycolicibacterium phlei. In words: Antimycobacterial activity against Mycobacterium phlei ATCC 11758 after 72 hrs by MTT assay. The settings on record: ATCC 11758, 72 h. Summed up:
(§1)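 Standard broth microdilution MIC in Ca2+/Mg2+-adjusted Mueller-Hinton broth; strains kept on Columbia blood agar with 5% defibrinated horse blood. DMSO stocks diluted into MHB, 2-fold series with final range […]. Inoculum from 0.5 McFarland standard in saline, final 5 × 10^5 cfu/mL; 37 °C for 72 h. Growth read by MTT (20 min, 37 °C, blue = growth); MIC = lowest concentration with no growth.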
For orientation: Formazan colour is commonly taken as a measure of viable cells.

For assay [1], the system named is Mycolicibacterium smegmatis. Kind of assay: Antimycobacterial activity against Mycobacterium smegmatis ATCC 14468 after 72 hrs by MTT assay. The settings on record: ATCC 14468, 72 h. Summed up: as §1
Assay [2] deals with Mycolicibacterium fortuitum. In words: Antimycobacterial activity against Mycobacterium fortuitum ATCC 6841 after 72 hrs by MTT assay. The settings on record: ATCC 6841, 72 h. Summed up: as §1
A further assay has as its system Mycolicibacterium aurum. In words: Antimycobacterial activity against Mycobacterium aurum after 120 hrs by MTT assay. Summed up: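 Broth microdilution MIC in Ca2+/Mg2+-adjusted Mueller-Hinton broth; strain maintained on Columbia blood agar with 5% defibrinated horse blood. Compounds dissolved in DMSO, diluted into MHB, 2-fold serial dilutions giving final 512 to 1 μg/mL. Inoculum from 0.5 McFarland in saline, final 5 × 10^5 cfu/mL. Incubated 37 °C, 120 h. MTT added, 20 min at 37 °C; blue indicates growth; MIC = lowest concentration without growth.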

Values after ≈ are worked out from the molar mass of the structure shown.

Usually MIC stands for the smallest concentration in the dilution series that meets the test's criterion for growth inhibition. Lower therefore signals greater potency. For `CC(C)=CCC/C(C)=C/CC/C(C)=C/Cc1c(O)c2ccccc2oc1=O`, the MIC against Mycolicibacterium phlei turned out to be 2 mg/L (≈ 5.46 µM); in assay [1], 0.5 mg/L (≈ 1.36 µM); in assay [2], 2 mg/L (≈ 5.46 µM); with Mycolicibacterium aurum it was 2 mg/L (≈ 5.46 µM).

The molecule `CCCCCCCCCc1c(O)c2ccccc2oc1=O` registered a minimal inhibitory concentration (MIC) in assay [2] of 3.5 mg/L (≈ 12.1 µM).

As for `NNC(=O)c1ccncc1` [ISONIAZID], the MIC in the assay with Mycolicibacterium phlei stood at 4 mg/L (≈ 29.2 µM); in assay [1], 1 mg/L (≈ 7.29 µM); in assay [2] it was 0.5 mg/L (≈ 3.65 µM); in the assay on Mycolicibacterium aurum, 2 mg/L (≈ 14.6 µM).

Turning to `C/C(=C\CC/C(C)=C/CC/C(C)=C/Cc1c(O)c2ccccc2oc1=O)CO`, the MIC in the assay on Mycolicibacterium phlei is 16 mg/L (≈ 41.8 µM); in assay [1] it was 16 mg/L (≈ 41.8 µM); in assay [2] it was 64 mg/L (≈ 167 µM); against Mycolicibacterium aurum, 32 mg/L (≈ 83.7 µM).

On to `C/C(=C\CC/C(C)=C/Cc1c(O)c2ccccc2oc1=O)CC/C=C(\C)COC(=O)c1ccccc1`, for which the minimal inhibitory concentration (MIC) against Mycolicibacterium phlei was found to be 2 mg/L (≈ 4.11 µM); in assay [1] it was 2 mg/L (≈ 4.11 µM); in assay [2] it was 16 mg/L (≈ 32.9 µM); against Mycolicibacterium aurum, 8 mg/L (≈ 16.4 µM).

Turning to `CC(=O)OC/C(C)=C/CC/C(C)=C/CC/C(C)=C/Cc1c(O)c2ccccc2oc1=O`, the minimum inhibitory concentration (MIC) against Mycolicibacterium phlei came out at 8 mg/L (≈ 18.8 µM); in assay [1] it was 8 mg/L (≈ 18.8 µM); in assay [2] it was 32 mg/L (≈ 75.4 µM); with Mycolicibacterium aurum, 16 mg/L (≈ 37.7 µM).

`CC[C@@H](CO)NCCN[C@@H](CC)CO` [ETHAMBUTOL]: the MIC stood at 2 mg/L (≈ 9.79 µM) in the assay on Mycolicibacterium phlei, 0.5 mg/L (≈ 2.45 µM) in assay [1], 8 mg/L (≈ 39.2 µM) in assay [2] and 0.5 mg/L (≈ 2.45 µM) with Mycolicibacterium aurum.
